Results from ChEMBL document CHEMBL1765074, “Synthesis, evaluation and structural studies of antiproliferative tubulin-targeting azetidin-2-ones” (Bioorg Med Chem, 2011).
pIC50: −log10 of the molar value.

Columns and labels:
MCF7 [1] = assay: Antiproliferative activity against human MCF7 cells by MTT assay; type: functional, cell-based
Summary of the method: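 MCF-7 cells grown in Eagle's MEM with 10% FBS, 2 mM L-glutamine, penicillin/streptomycin and 1% non-essential amino acids. Seeded at 2.5×10^4 cells/mL, left 24 h at 37°C, then treated 72 h across 1 nM–100 μM from ethanol stocks (vehicle 1% v/v). MTT at 1 mg/mL final for 2 h in darkness, DMSO solubilisation, absorbance read. IC50 is the mean of at least three experiments in triplicate.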

MDA-MB-231 [2] = assay: Antiproliferative activity against human MDA-MB-231 cells by MTT assay; type: functional, cell-based
Summary of the method: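 MDA-MB-231 cells in DMEM with 10% FBS, 2 mM L-glutamine and penicillin/streptomycin were seeded at 2.5×10^4 cells/mL and held 24 h at 37°C. They then got ethanol-stock compound over 1 nM–100 μM (vehicle 1% v/v ethanol) for 72 h. MTT at 1 mg/mL final was added for 2 h in the dark, then DMSO for 20 min before absorbance. Untreated = 100% viability. IC50 is the mean ± S.E.M. of ≥3 triplicate experiments.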

CCRF-CEM = assay: Antiproliferative activity against human CCRF-CEM cells; type: functional; conditions: read-out: LC50 (the source's name)
HL-60(TB) = assay: Antiproliferative activity against human HL-60(TB) cells; type: functional; conditions: read-out: LC50 (the source's name)
K562 = assay: Antiproliferative activity against human K562 cells; type: functional; conditions: read-out: LC50 (the source's name)
A549 = assay: Antiproliferative activity against human A549 cells; type: functional; conditions: read-out: LC50 (the source's name)
EKVX = assay: Antiproliferative activity against human EKVX cells; type: functional; conditions: read-out: LC50 (the source's name)
HOP-62 = assay: Antiproliferative activity against human HOP62 cells; type: functional; conditions: read-out: LC50 (the source's name)
HOP-92 = assay: Antiproliferative activity against human HOP92 cells; type: functional; conditions: read-out: LC50 (the source's name)
NCI-H226 = assay: Antiproliferative activity against human NCI-H226 cells; type: functional; conditions: read-out: LC50 (the source's name)
COLO 205 = assay: Antiproliferative activity against human COLO205 cells; type: functional; conditions: read-out: LC50 (the source's name)
HCC 2998 = assay: Antiproliferative activity against human HCC2998 cells; type: functional; conditions: read-out: LC50 (the source's name)
HCT-116 = assay: Antiproliferative activity against human HCT116 cells; type: functional; conditions: read-out: LC50 (the source's name)
SF-268 = assay: Antiproliferative activity against human SF268 cells; type: functional; conditions: read-out: LC50 (the source's name)
SF-295 = assay: Antiproliferative activity against human SF295 cells; type: functional; conditions: read-out: LC50 (the source's name)
SF-539 = assay: Antiproliferative activity against human SF539 cells; type: functional; conditions: read-out: LC50 (the source's name)
LOX IMVI = assay: Antiproliferative activity against human LOXIMVI cells; type: functional; conditions: read-out: LC50 (the source's name)
Malme-3M = assay: Antiproliferative activity against human MALME-3M cells; type: functional; conditions: read-out: LC50 (the source's name)
M14 = assay: Antiproliferative activity against human M14 cells; type: functional; conditions: read-out: LC50 (the source's name)
SK-MEL-2 = assay: Antiproliferative activity against human SK-MEL-2 cells; type: functional; conditions: read-out: LC50 (the source's name)
IGROV-1 = assay: Antiproliferative activity against human IGROV1 cells; type: functional; conditions: read-out: LC50 (the source's name)
OVCAR-4 = assay: Antiproliferative activity against human OVCAR4 cells; type: functional; conditions: read-out: LC50 (the source's name)
OVCAR-5 = assay: Antiproliferative activity against human OVCAR5 cells; type: functional; conditions: read-out: LC50 (the source's name)
786-0 = assay: Antiproliferative activity against human 786-0 cells; type: functional; conditions: read-out: LC50 (the source's name)
A498 = assay: Antiproliferative activity against human A498 cells; type: functional; conditions: read-out: LC50 (the source's name)
ACHN = assay: Antiproliferative activity against human ACHN cells; type: functional; conditions: read-out: LC50 (the source's name)
CAKI-1 = assay: Antiproliferative activity against human Caki1 cells; type: functional; conditions: read-out: LC50 (the source's name)
PC-3 = assay: Antiproliferative activity against human PC3 cells; type: functional; conditions: read-out: LC50 (the source's name)
MCF7 [3] = assay: Antiproliferative activity against human MCF7 cells; type: functional; conditions: read-out: LC50 (the source's name)
NCI/ADR-RES = assay: Antiproliferative activity against human NCI/ADR-RES cells; type: functional; conditions: read-out: LC50 (the source's name)
MDA-MB-231 [4] = assay: Antiproliferative activity against human MDA-MB-231 cells; type: functional; conditions: read-out: LC50 (the source's name)
MDA-MB-435 = assay: Antiproliferative activity against human MDA-MB-435 cells; type: functional; conditions: read-out: LC50 (the source's name)
MOLT-4 = assay: Antiproliferative activity against human MOLT4 cells; type: functional; conditions: read-out: LC50 (the source's name)
RPMI-8226 = assay: Antiproliferative activity against human RPMI8226 cells; type: functional; conditions: read-out: LC50 (the source's name)
NCI-H23 = assay: Antiproliferative activity against human NCI-H23 cells; type: functional; conditions: read-out: LC50 (the source's name)
[5] = Antiproliferative activity against human […] cells; type: functional; conditions: read-out: LC50 (the source's name)
NCI-H460 = assay: Antiproliferative activity against human NCI-H460 cells; type: functional; conditions: read-out: LC50 (the source's name)
NCI-H522 = assay: Antiproliferative activity against human NCI-H522 cells; type: functional; conditions: read-out: LC50 (the source's name)
HCT-15 = assay: Antiproliferative activity against human HCT15 cells; type: functional; conditions: read-out: LC50 (the source's name)
KM12 = assay: Antiproliferative activity against human KM12 cells; type: functional; conditions: read-out: LC50 (the source's name)
SW-620 = assay: Antiproliferative activity against human SW620 cells; type: functional; conditions: read-out: LC50 (the source's name)
SNB-19 = assay: Antiproliferative activity against human SNB19 cells; type: functional; conditions: read-out: LC50 (the source's name)
SNB-75 = assay: Antiproliferative activity against human SNB75 cells; type: functional; conditions: read-out: LC50 (the source's name)
U-251 = assay: Antiproliferative activity against human U251 cells; type: functional; conditions: read-out: LC50 (the source's name)
SK-MEL-28 = assay: Antiproliferative activity against human SK-MEL-28 cells; type: functional; conditions: read-out: LC50 (the source's name)
SK-MEL-5 = assay: Antiproliferative activity against human SK-MEL-5 cells; type: functional; conditions: read-out: LC50 (the source's name)
UACC-257 = assay: Antiproliferative activity against human UACC257 cells; type: functional; conditions: read-out: LC50 (the source's name)
UACC-62 = assay: Antiproliferative activity against human UACC62 cells; type: functional; conditions: read-out: LC50 (the source's name)
OVCAR-8 = assay: Antiproliferative activity against human OVCAR8 cells; type: functional; conditions: read-out: LC50 (the source's name)
SK-OV-3 = assay: Antiproliferative activity against human SKOV3 cells; type: functional; conditions: read-out: LC50 (the source's name)
RXF 393 = assay: Antiproliferative activity against human RXF393 cells; type: functional; conditions: read-out: LC50 (the source's name)
SN12C = assay: Antiproliferative activity against human SN12C cells; type: functional; conditions: read-out: LC50 (the source's name)
TK-10 = assay: Antiproliferative activity against human TK10 cells; type: functional; conditions: read-out: LC50 (the source's name)
UO-31 = assay: Antiproliferative activity against human UO31 cells; type: functional; conditions: read-out: LC50 (the source's name)
DU-145 = assay: Antiproliferative activity against human DU145 cells; type: functional; conditions: read-out: LC50 (the source's name)
BT-549 = assay: Antiproliferative activity against human BT549 cells; type: functional; conditions: read-out: LC50 (the source's name)
T47D = assay: Antiproliferative activity against human T47D cells; type: functional; conditions: read-out: LC50 (the source's name)
MDA-MB-468 = assay: Antiproliferative activity against human MDA-MB-468 cells; type: functional; conditions: read-out: LC50 (the source's name)

## COc1ccc([C@H]2N(c3cc(OC)c(OC)c(OC)c3)C(=O)C2(c2ccccc2)c2ccccc2)cc1 (mixture of isomers)
MCF7 [1]
  pIC50: 4.36

## COc1ccc([C@@H]2C(c3cccs3)C(=O)N2c2cc(OC)c(OC)c(OC)c2)cc1 (mixture of isomers)
MCF7 [1]
  pIC50: 7.19
MDA-MB-231 [2]
  pIC50: 6.72
CCRF-CEM
  CC50: > 100 µM
HL-60(TB)
  CC50: > 100 µM
K562
  CC50: > 100 µM
A549
  CC50: > 100 µM
EKVX
  CC50: > 100 µM
HOP-62
  CC50: > 100 µM
HOP-92
  CC50: > 100 µM
NCI-H226
  CC50: > 100 µM
COLO 205
  CC50: > 100 µM
HCC 2998
  CC50: > 100 µM
HCT-116
  CC50: > 100 µM
SF-268
  CC50: > 100 µM
SF-295
  CC50: > 100 µM
SF-539
  CC50: > 100 µM
LOX IMVI
  CC50: > 100 µM
Malme-3M
  CC50: > 100 µM
M14
  CC50: > 100 µM
SK-MEL-2
  CC50: > 100 µM
IGROV-1
  CC50: > 100 µM
OVCAR-4
  CC50: > 100 µM
OVCAR-5
  CC50: > 100 µM
786-0
  CC50: > 100 µM
A498
  CC50: > 100 µM
ACHN
  CC50: > 100 µM
CAKI-1
  CC50: > 100 µM
PC-3
  CC50: > 100 µM
MCF7 [3]
  CC50: > 100 µM
NCI/ADR-RES
  CC50: > 100 µM
MDA-MB-231 [4]
  CC50: > 100 µM
MDA-MB-435
  CC50: > 100 µM
MOLT-4
  CC50: > 100 µM
RPMI-8226
  CC50: > 100 µM
NCI-H23
  CC50: > 100 µM
[5]
  CC50: > 100 µM
NCI-H460
  CC50: > 100 µM
NCI-H522
  CC50: > 100 µM
HCT-15
  CC50: > 100 µM
KM12
  CC50: > 100 µM
SW-620
  CC50: > 100 µM
SNB-19
  CC50: > 100 µM
SNB-75
  CC50: > 100 µM
U-251
  CC50: > 100 µM
SK-MEL-28
  CC50: > 100 µM
SK-MEL-5
  CC50: > 100 µM
UACC-257
  CC50: > 100 µM
UACC-62
  CC50: > 100 µM
OVCAR-8
  CC50: > 100 µM
SK-OV-3
  CC50: > 100 µM
RXF 393
  CC50: > 100 µM
SN12C
  CC50: > 100 µM
TK-10
  CC50: > 100 µM
UO-31
  CC50: > 100 µM
DU-145
  CC50: > 100 µM
BT-549
  CC50: > 100 µM
T47D
  CC50: > 100 µM
MDA-MB-468
  CC50: > 100 µM

## COc1ccc([C@@H]2C(Cc3cccs3)C(=O)N2c2cc(OC)c(OC)c(OC)c2)cc1 (mixture of isomers)
MCF7 [1]
  pIC50: 5.79

## COc1cc(N2C(=O)[C@H](c3cccs3)[C@H]2c2ccc3ccccc3c2)cc(OC)c1OC (mixture of isomers)
MCF7 [1]
  pIC50: 6.92

## COc1cc(N2C(=O)[C@H](c3cccs3)[C@H]2c2cccs2)cc(OC)c1OC (mixture of isomers)
MCF7 [1]
  pIC50: 6.04

## COc1ccc([C@@H]2C(c3cccs3)C(=O)N2c2cc(OC)c(OC)c(OC)c2)cc1[N+](=O)[O-] (mixture of isomers)
MCF7 [1]
  pIC50: 6.43

## COc1ccc([C@@H]2C(c3cccc4ccccc34)C(=O)N2c2cc(OC)c(OC)c(OC)c2)cc1 (mixture of isomers)
MCF7 [1]
  pIC50: 4.95

## COc1ccc([C@@H]2C(c3ccc4ccccc4c3)C(=O)N2c2cc(OC)c(OC)c(OC)c2)cc1 (mixture of isomers)
MCF7 [1]
  pIC50: 5.60

## COc1ccc([C@@H]2C(c3ccoc3)C(=O)N2c2cc(OC)c(OC)c(OC)c2)cc1 (mixture of isomers)
MCF7 [1]
  pIC50: 6.82

## COc1ccc([C@@H]2C(c3ccsc3)C(=O)N2c2cc(OC)c(OC)c(OC)c2)cc1 (mixture of isomers)
MCF7 [1]
  pIC50: 7.22

## COc1ccc([C@@H]2C(c3ccc(C)s3)C(=O)N2c2cc(OC)c(OC)c(OC)c2)cc1 (mixture of isomers)
MCF7 [1]
  pIC50: 6.60

## COc1ccc([C@@H]2C(c3cc4ccccc4s3)C(=O)N2c2cc(OC)c(OC)c(OC)c2)cc1 (mixture of isomers)
MCF7 [1]
  pIC50: 6.07

## COc1ccc([C@@H]2[C@@H](C(O)c3ccsc3)C(=O)N2c2cc(OC)c(OC)c(OC)c2)cc1 (mixture of isomers)
MCF7 [1]
  pIC50: 6.00

## COc1cc(N2C(=O)[C@H](c3cccs3)[C@H]2c2cccc3ccccc23)cc(OC)c1OC (racemic)
MCF7 [1]
  pIC50: 6.21
